FLuc inhib CS = inhibits firefly luciferase, flagging false hits in luciferase inhibition screens. AID 1006. ATPLite firefly luciferase biochemical luminescence, 10 min. hit rate 1.5% among 200,000. inhibition, % at 10 µM. P08659;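 active = inhibition above about 50% when tested at 10 µM, limit read from the data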
Target sequence (P08659 whole entry, looked up): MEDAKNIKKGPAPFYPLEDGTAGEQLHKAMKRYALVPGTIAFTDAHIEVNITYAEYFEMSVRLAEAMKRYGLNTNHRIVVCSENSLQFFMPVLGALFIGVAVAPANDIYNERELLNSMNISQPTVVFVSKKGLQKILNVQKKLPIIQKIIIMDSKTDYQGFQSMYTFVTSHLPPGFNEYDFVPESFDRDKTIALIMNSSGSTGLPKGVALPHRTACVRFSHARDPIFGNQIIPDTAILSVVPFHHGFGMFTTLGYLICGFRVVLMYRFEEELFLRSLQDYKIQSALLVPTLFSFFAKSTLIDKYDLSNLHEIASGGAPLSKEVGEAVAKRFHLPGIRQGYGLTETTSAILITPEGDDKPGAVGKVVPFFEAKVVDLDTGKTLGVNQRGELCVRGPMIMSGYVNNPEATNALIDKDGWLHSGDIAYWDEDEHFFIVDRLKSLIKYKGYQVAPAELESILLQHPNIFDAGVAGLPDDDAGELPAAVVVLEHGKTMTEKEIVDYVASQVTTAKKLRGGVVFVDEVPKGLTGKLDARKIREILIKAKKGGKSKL
Pf gametocyte = inhibitors of late stage P. falciparum gametocyte viability; inhibition, % at 10.9 µM; P. falciparum stage V gametocytes, ATP luminescence, 24 h; hit rate 0.065% among 150,000;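 active = inhibition above the mean plus 3 SD of compounds within the control limits, set per campaign, cut at about 38% in these data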;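 note: 0% = DMSO wells and 100% = medium only without gametocytes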
APP 5'UTR act = APP 5'UTR luciferase reporter activation; activation, % at 2 µM; SH-SY5Y APP 5'UTR luciferase reporter, luminescence; zero percent = DMSO vehicle wells; hit rate 1% among 190,000;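 active = activation above a set limit, based on mean plus 3 SD of controls, cut at about 140% in these data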
NF-kB expr up = NF-kB expression increase, human neuronal cells | hit rate 1.6% among 190,000 | AID 1239 | fold change at 12.5 µM | NF-kB reporter expression; hits give high values; in the data active = fold change above about 3.3
FLuc stim CS = firefly luciferase counter-screen for stimulation assays; P08659; ATPlite luciferase biochemical, luminescence, 10 min; 0 = ATP-free wells, 1 = DMSO control; activation factor at 10 µM; 200,000 tested, under 10 active;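 active = luciferase activation factor, scaled between plate controls, of at least 2 with compound at 10 µM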
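Assay system – cell-free luciferase reagent · Medium – PBS-based ATP solution · Dosing – test compounds dosed from 2 mM stocks in 100% DMSO · Timing – 10 min, room temperature · Technique – light output (luminescence) · Measure – luminescence gain marking luciferase activators · Controls – No-ATP low control, compound-free enzyme-plus-ATP high control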
STAT1 activator = activators of IFN-gamma induced STAT1 signaling. NIH 3T3 STAT1-luciferase reporter, luminescence; 100% = IFN-gamma alone, no compound. hit rate 2.6% among 200,000. activation (% of control), % at 5.5 µM;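 active = activation above the screen-wide mean activation plus 3 SD, cut at about 130% in these data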;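 note: raw ratio to IFN-gamma control signal so 100% means no change and 0% no light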
Active calls of the source: *; / = no result shown. Compounds with a hit are over-represented: about 3.5% of the library has one in this group of screens.

SMILES | FLuc inhib CS | Pf gametocyte | APP 5'UTR act | NF-kB expr up | FLuc stim CS | STAT1 activator
CCOC(=O)C(=O)Nc1sc(C(=O)N2CCOCC2)c(C)c1C#N | -5.6 | -0.8 | 11.5 | 0.96 | 1.1 | 103.1
CN(C)c1ccc(C2=NOC(CN3C(=O)c4ccccc4S3(=O)=O)C2)cc1 (centres undefined) | 10.1 | / | 93.0 | 3.35* | 0.9 | 147.4*
Nc1ccc(Oc2ccc3c(c2)OCO3)cc1 | -4.7 | / | 11.2 | 1.2 | 1 | 109.7
CCOC(=O)C1=CC[C@H]2c3c(c4ccccc4n3C)C[C@H]1N2C | / | -27.4 | / | / | / | /
Cc1cc(SC(C)C(=O)Nc2ncc(Cl)cc2Cl)nc2ccccc12 (centres undefined) | -4.6 | -2.6 | -1.4 | 3.4* | 1 | 103.3
CN(C(=O)c1cccc(NC(=O)Cc2cccc([N+](=O)[O-])c2)c1)C1CCCC1 | / | -27.5 | / | / | / | /
COc1ccc(CNCC(=O)Nc2ccccc2-n2cccc2)cc1 | -1.6 | / | -9.4 | 1.35 | 1 | 90.9
Cc1ccc(CC(=O)O/N=C(\N)Cc2ccc([N+](=O)[O-])cc2)cc1 | -10.0 | 29.4 | 18.9 | 1.23 | 1.1 | 100.1
CSc1c(CC(=O)Nc2ccccc2)n(Cc2ccccc2)c2ccccc12 | -4.8 | / | 17.9 | 1.11 | 1 | 103.4
c1ccc(CSc2ccc(-c3cccnc3)nn2)cc1 | 40.0 | -3.6 | 35.6 | 2.53 | 0.6 | 133.9*
COC(=O)c1c(-c2ccccc2OC)sc2ccc(OC)cc12 | / | 1.6 | / | / | / | /
C=CCNC(=O)c1onc(CSc2ccccc2CC)c1C(=O)O | -2.3 | 10.0 | -10.8 | 1.26 | 1 | 99.0
O=C(Nc1ccc2nc(-c3cccnc3)[nH]c2c1)C1CCCCC1 | 63.7* | / | 28.0 | 0.67 | 0.4 | 104.3
CCCc1ccc(OCc2ccc(C(=O)N3CCN(c4ccccn4)CC3)o2)c(OC)c1 | -1.5 | / | -8.7 | 0.47 | 1 | 113.4
c1ccc2sc(SCSc3nc4ccccc4s3)nc2c1 | / | 19.3 | / | / | / | /
COc1ccc(/C=C/C(=O)N(C)C2CCCCC2)cc1Br | 1.0 | 16.2 | 29.2 | 1.42 | 1 | 118.5
O=C(N/N=C\c1cn(-c2ccccc2)nc1-c1ccccc1)c1ccc2c(c1)OCO2 | 6.4 | 11.0 | 10.9 | 0.37 | 0.9 | 100.3
c1ccc(CCNc2nc(-c3ccccn3)cs2)cc1 | 24.6 | 9.7 | 122.4 | 4.1* | 0.8 | 142.4*
CCOc1cc(C(=O)OCC(=O)Nc2cc(C)on2)cc(OCC)c1OCC | -1.4 | -26.4 | 12.0 | 1.19 | 1 | 98.7
Cc1ccc2nc(-c3ccc(NC(=O)COC(=O)c4ccc(=O)[nH]c4)cc3)sc2c1 | 50.4* | 19.8 | 165.0* | 6.49* | 0.5 | 135.3*
Fc1ccc(NCc2cn3ccccc3n2)cc1 | 18.8 | / | 36.1 | 2.17 | 0.8 | 135.2*
CCS(=O)(=O)N1CCN(c2ccc(C(=O)NC3C4CC5CC(C4)CC3C5)cc2[N+](=O)[O-])CC1 (centres undefined) | -3.4 | 8.8 | 9.5 | 0.34 | 1 | 90.7
CCOC(=O)N1CCN(C(=O)CCSc2ccccc2)CC1 | -3.3 | / | 75.0 | 1.84 | 1 | 133.8*
CCCCOC(C)n1cc(F)c(=O)[nH]c1=O (centres undefined) | -6.6 | 14.2 | 12.8 | 1.01 | 1.1 | 103.0
COc1cc(/C=N/N2CCOCC2)ccc1OCc1ccccc1 | 1.2 | 9.3 | 64.2 | 1.77 | 1 | 117.0
SMILES | FLuc inhib CS | Pf gametocyte | APP 5'UTR act | NF-kB expr up | FLuc stim CS | STAT1 activator
Oc1ccc(-c2nc3ccccc3s2)c(O)c1 | / | -0.7 | / | / | / | /
COc1cc(/C=N/NC(N)=S)cc(Br)c1OCc1ccccc1F | -0.6 | / | 19.6 | 1.65 | 1 | 128.6*
Cc1ccc(N(CC(=O)Nc2ccc(-c3nc4ccc(C)cc4s3)cc2)S(C)(=O)=O)cc1 | 16.9 | 7.7 | 121.1 | 1.85 | 0.8 | 139.7*
CCN(c1nc(C)cc(OC)n1)S(=O)(=O)c1ccccc1 | -2.8 | 3.5 | / | 1.04 | 1 | 96.6
COc1ccc(NC(=O)c2ccc3c(c2)OCO3)cc1 | / | 9.8 | / | / | / | /
COC(=O)/C(=C\Nc1ccccc1N)c1ncc(C(F)(F)F)cc1Cl | -1.7 | -1.5 | 39.8 | 3.3* | 1 | 101.4
N/C(=N\OC(=O)c1cccnc1)c1ccccc1Cl | 39.8 | / | 12.4 | 1.64 | 0.6 | 131.2*
COc1cccc(C(=O)Nc2ccc(N(C)C)cc2)c1OC | 41.9 | / | 53.0 | 2.11 | 0.6 | 142.0*
CC(C)c1cc(C(=O)Nc2ccc3c(c2)OCO3)no1 | 45.4 | / | 145.0* | 6.39* | 0.5 | 116.5
C=CCOc1c(Cl)cc(CNc2ccc(N(C)C)cc2)cc1OC | 0.4 | / | 66.7 | 0.7 | 1 | 136.9*
COc1ccc(CC(=O)Nc2cc(C)on2)cc1 | -2.4 | -8.1 | -5.3 | 1.17 | 1 | 101.7
CCCc1ccc(C(=O)/C=C/N(C)C)cc1 | 74.1* | -17.0 | 91.5 | 2.14 | 0.3 | 126.2
Cc1cc(Br)cc(C)c1OCC(=O)NNC(=O)CCC(=O)NCc1ccccc1 | -1.6 | -17.0 | 5.5 | 1.05 | 1 | 95.6
CC(C(c1ccc2c(c1)OCO2)c1c(N)n(C)c(=O)n(C)c1=O)[N+](=O)[O-] (centres undefined) | / | 10.7 | / | / | / | /
CCCCNC(=O)c1cc(-c2ccc(F)cc2)on1 | 9.2 | 5.5 | 93.1 | 11.5* | 0.9 | 135.6*
O=C(N/N=C1\CCc2ccccc21)c1ccccc1O | 89.5* | -1.4 | 127.8 | 3.84* | 0.1 | 103.9
CCOc1ccc(OCCn2nnc3ccccc3c2=O)cc1 | 7.1 | 7.2 | 44.5 | 4.57* | 0.9 | 125.2
O=C(CCc1nnc(-c2ccc(-c3ccccc3)cc2)o1)N1CCCCC1 | 4.4 | -13.7 | -13.8 | / | 1 | 115.3
O=C(/C=C/c1ccc([N+](=O)[O-])cc1)NCCc1ccc(F)cc1 | -5.3 | -11.9 | -5.9 | 1.05 | 1.1 | 99.7
COc1cc(NC(=O)c2cc3sccc3n2C)cc(OC)c1 | 20.1 | / | 104.0 | 2.55 | 0.8 | 132.5*
O=C(CCc1nnc(Cc2cccc(C(F)(F)F)c2)o1)NCC(F)(F)F | -10.1 | -13.1 | 4.4 | 1.38 | 1.1 | 104.8
O=[N+]([O-])c1nn(-c2ccc3c(c2)OCCO3)n(O)c1=NCc1ccc(F)cc1 | 5.6 | -1.2 | 95.7 | 2.87 | 0.9 | 143.3*
COc1ccc(OC)c(NC(=O)CSc2nnc(C3CCCCC3)o2)c1 | -1.3 | -1.0 | -6.6 | 1.2 | 1 | 93.1
COc1ccc(C(=O)N[C@H](C(=O)Nc2nc3ccccc3[nH]2)C(C)C)cc1 | 53.4* | -5.8 | -76.7 | 1.02 | 0.5 | 126.0
Cc1nc2ccccc2n1CC(=O)NC(C)C1CC2CCC1C2 (centres undefined) | 0.1 | 9.9 | 7.7 | 1.2 | 1 | 72.3
SMILES | FLuc inhib CS | Pf gametocyte | APP 5'UTR act | NF-kB expr up | FLuc stim CS | STAT1 activator
CC(=O)Nc1cc2ccccc2oc1=O | -2.9 | -7.1 | 12.4 | 1.49 | 1 | 108.1
O=[N+]([O-])c1cccnc1NCCNc1ncc(C(F)(F)F)cc1Cl | -3.3 | 2.9 | 85.9 | 3.22 | 1 | 137.2*
Cc1cc(NC(=O)c2ccc([N+](=O)[O-])o2)ccc1NC(=O)c1ccco1 | 1.3 | -0.8 | -79.0 | 5.09* | 1 | 100.7
CC(=O)N1CCc2cc(N=NC3=C(O)CC(C)(C)CC3=O)ccc21 | 17.2 | 7.4 | 109.0 | 0.92 | 0.8 | 131.7*
Cc1ccc(S(=O)(=O)Nc2cccc3ncccc23)s1 | -5.0 | / | -56.1 | 0.16 | 1.1 | 187.3*
O=C(Nc1cccnc1)c1ccc(-c2ccccc2)cc1 | 51.2* | 3.0 | 109.9 | 3.95* | 0.5 | 111.9
NC(=O)c1c(NC(=O)c2ccccc2)sc2c1CCc1ccccc1-2 | 20.7 | / | 17.4 | 4.09* | 0.8 | 139.5*
Cc1ccc(C(=O)Nc2nnc(NC(=S)Nc3ccccc3)s2)cc1 | 16.6 | -0.6 | 7.8 | 1.57 | 0.8 | 117.8
Cc1ncc(CO)c(/C=N/NC(=S)Nc2ccc(F)cc2)c1O | -3.1 | / | -32.0 | 0.79 | 1 | 102.1
Cc1ccc(N2C(=S)SC3CS(=O)(=O)CC32)cc1 (centres undefined) | -6.9 | 38.2* | 19.9 | 1.13 | 1.1 | 109.6

From PubChem
